# In the library only some 1% were active in any assay of this set; here they are far more common.
# ERp5 block = inhibitors of ERp5-driven insulin aggregation, primary screen, biochemical, turbidity, absorbance 650 nm, single point; Protein disulfide-isomerase A6 (Homo sapiens), Q15084; 90 min; inhibition, % at 9.99 µM; hit rate 0.05% among 350,000; AID 651711, 2012;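 active = mean replicate inhibition above about 25%, with every replicate also reaching it, limit read from the data, passing the limit was not always enough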
# VIM-2 inh = VIM-2 metallo-beta-lactamase inhibitors, primary screen, biochemical, epi-absorbance readout, Pseudomonas aeruginosa enzyme; inhibition, % at 5.6 µM; AID 1527, 2009; purified VIM-2, nitrocefin hydrolysis, epi-absorbance fluorescence; hit rate 0.89% among 290,000;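 active = inhibition above the mean of all tested compounds plus 3 SD, cutoff set per screening run, cut at about 7.5% in these data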;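 note: red hydrolysis product quenches plate fluorescence so inhibitors raise well fluorescence; 0% = enzyme with DMSO and 100% = DMSO without enzyme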
# PvdQ acylase = P. aeruginosa PvdQ acylase inhibitors, primary screen, biochemical, fluorescence, plate reader and imaging, single point; purified PvdQ acylase; inhibition, % at 10 µM; hit rate 0.063% among 340,000; AID 488965, 2010; in the data active = inhibition above about 30%, passing the limit was not always enough;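 note: 0% = vehicle neutral wells and 100% = reference inhibitor wells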
# PglD DTNB = C. jejuni PglD acetyltransferase inhibitors, primary screen, biochemical, DTNB colorimetric, single point; purified PglD enzyme, DTNB colorimetric CoA detection; inhibition, % at 12.5 µM; hit rate 0.098% among 360,000; AID 602405, 2012; in the data active = inhibition above about 16%, passing the limit was not always enough
# PDI inh = inhibitors of human PDI, primary screen, biochemical, turbidity, single point, plate reader; Protein disulfide-isomerase (Homo sapiens), P07237; PDI insulin aggregation turbidity, A650, 90 min; inhibition, % at 10 µM; hit rate 0.052% among 350,000; AID 588391, 2011;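 active = mean inhibition across replicates of 30% or more, whatever share of single replicates reach that level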
# Target sequence (P07237 whole entry, looked up): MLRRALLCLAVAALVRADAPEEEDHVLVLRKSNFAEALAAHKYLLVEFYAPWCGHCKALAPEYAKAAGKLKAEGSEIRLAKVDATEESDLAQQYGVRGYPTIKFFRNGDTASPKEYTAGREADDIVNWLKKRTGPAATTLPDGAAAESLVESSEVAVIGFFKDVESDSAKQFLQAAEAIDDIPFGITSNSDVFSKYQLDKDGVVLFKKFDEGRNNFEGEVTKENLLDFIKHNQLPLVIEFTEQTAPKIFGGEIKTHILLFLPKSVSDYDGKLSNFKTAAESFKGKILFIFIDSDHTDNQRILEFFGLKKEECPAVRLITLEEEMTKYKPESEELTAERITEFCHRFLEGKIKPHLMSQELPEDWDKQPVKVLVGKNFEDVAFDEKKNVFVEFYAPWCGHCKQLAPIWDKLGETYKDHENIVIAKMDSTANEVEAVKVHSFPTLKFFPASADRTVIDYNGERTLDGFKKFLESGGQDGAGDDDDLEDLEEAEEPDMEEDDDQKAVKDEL
# IMP-1 inh = IMP-1 metallo-beta-lactamase inhibitors, primary screen, biochemical, epi-absorbance readout, Pseudomonas aeruginosa enzyme; metallo-beta-lactamase IMP-1 (Pseudomonas aeruginosa); purified IMP-1, nitrocefin hydrolysis, epi-absorbance fluorescence; inhibition, % at 5.6 µM; hit rate 0.45% among 290,000; AID 1556, 2009;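 active = inhibition above the mean plus 3 SD of all compounds in the same screening run, cut at about 4.5% in these data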;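 note: 0% = IMP-1 with DMSO and 100% = DMSO wells lacking enzyme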
#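 System: purified IMP-1; amount: IMP-1 0.2 nM before substrate addition; compound: single dose, 5.6 µM; times: 25 °C, 15 min preincubation, 25 min reaction; signal: Epi-absorbance via hydrolysed-nitrocefin quenching of white-plate fluorescence, 480/530 nm, EDTA stop; benchmarks: DMSO with and without IMP-1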
# VIM-2 confirm = P. aeruginosa VIM-2 enzyme inhibition – biochemical, epi-absorbance, HTS, confirmation. hit rate 73% among 200. AID 1860, 2009. shares compounds with IMP-1 inh. purified VIM-2 enzyme, nitrocefin absorbance. inhibition, % at 5.6 µM; in the data active = inhibition above about 8%;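 note: 0% = enzyme with vehicle and 100% = no enzyme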
# TEM-1 counter = Serine beta-lactamase TEM-1 inhibition, biochemical epi-absorbance counter-screen for IMP-1/VIM-2 inhibitor program; shares compounds with IMP-1 inh; inhibition, % at 5.6 µM; hit rate 50% among 200; TEM-1 beta-lactamase, nitrocefin absorbance inhibition; in the data active = inhibition above about 0.66%
# Target sequence (P62593 whole entry, looked up): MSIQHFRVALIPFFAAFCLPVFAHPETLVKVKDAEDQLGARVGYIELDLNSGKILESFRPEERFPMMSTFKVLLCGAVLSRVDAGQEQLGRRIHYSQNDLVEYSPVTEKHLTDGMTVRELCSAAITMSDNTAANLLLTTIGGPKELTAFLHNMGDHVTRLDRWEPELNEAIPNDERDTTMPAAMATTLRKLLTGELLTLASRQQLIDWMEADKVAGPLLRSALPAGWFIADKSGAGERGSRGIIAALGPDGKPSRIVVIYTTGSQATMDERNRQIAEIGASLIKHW
# IMP-1 inh conf = IMP-1 metallo-beta-lactamase inhibitors, confirmation, biochemical, epi-absorbance, hits shared with VIM-2 screen; purified IMP-1 enzyme, absorbance substrate hydrolysis; shares compounds with IMP-1 inh; inhibition, % at 5.6 µM; AID 2189, 2009; hit rate 60% among 200; in the data active = inhibition above about 4.9%;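 note: 0% = enzyme with vehicle and 100% = vehicle without enzyme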
# An asterisk follows results filed as active; nt = no result shown.
SMILES,ERp5 block,VIM-2 inh,PvdQ acylase,PglD DTNB,PDI inh,IMP-1 inh,VIM-2 confirm,TEM-1 counter,IMP-1 inh conf
O=C(c1ccncc1)N1CC2(C1)[C@@H](c1ccccc1)[C@H](CO)N2C(=O)CC1CC1,-4.2,nt,nt,nt,nt,nt,nt,nt,nt
N#CC1=C(N)S[C@H](C(=O)C23CC4CC(CC(C4)C2)C3)[C@H]1c1ccncc1,nt,21.6*,1.7,0.5,7.0,54.9*,-0.4,-4.8,5.8*
Cc1ccc2nc3c(cc(C(=O)NCCCn4ccnc4)n3C)c(=O)n2c1,nt,14.6*,-13.8,4.1,-3.6,8.4*,2.3,-0.6,-1.9
CO[C@H]1CN(C)C(=O)c2ccc(NS(C)(=O)=O)cc2OC[C@@H](C)N(C(=O)C2CC2)C[C@H]1C,-1.1,nt,nt,-1.8,nt,nt,nt,nt,nt
N/C(=N\c1nc2c(c(=O)[nH]1)CCCC2)Nc1ccccc1,nt,-1.9,4.6,-1.4,-18.8,-3.3,nt,nt,nt
C[C@@H]1CN([C@@H](C)CO)C(=O)Cc2cc(NS(=O)(=O)c3ccccc3)ccc2O[C@H]1CN(C)S(=O)(=O)c1cn(C)cn1,3.6,nt,nt,-0.7,nt,nt,nt,nt,nt
CN1CCN(C(=O)C[C@@H]2C[C@H]3c4cc(NC(=O)C5CCOCC5)ccc4O[C@H]3[C@@H](CO)O2)CC1,7.9,nt,nt,-0.8,nt,nt,nt,nt,nt
CCN(CC)c1ccc(/C=C/C(=O)c2ccc(Br)cc2)cc1,nt,13.7*,-0.8,nt,-6.9,8.0*,33.5*,47.6*,30.9*
CCOC(=O)NC(=O)/C(C#N)=C\Nc1sccc1C(=O)OC,-0.6,7.7*,-2.0,nt,-5.5,9.1*,5.5,-4.0,-1.4
Cc1cccc(C)c1NC(=O)COC(=O)c1c2c(nc3ccccc13)/C(=C\c1ccc3c(c1)OCO3)CCC2,0.1,20.0*,-16.0,nt,-6.8,16.8*,0.2,-4.0,-1.2
CC(C)(C)c1ccc(-c2c(C(=O)O)c(C(=O)O)c3n2CSC3)cc1,-7.1,20.2*,8.0,3.0,10.3,20.4*,17.3*,-4.8,12.4*
O=C(CC1(O)C(=O)N(Cc2cccc3ccccc23)c2ccccc21)c1cccnc1 (stereo unspecified),nt,-2.5,-2.6,-1.9,-2.2,-2.6,nt,nt,nt
CCC(=O)N1CC2(C1)[C@H](c1ccccc1)[C@@H](CO)N2C(=O)c1ccncc1,-5.2,nt,nt,nt,nt,nt,nt,nt,nt
C[C@@H]1CN([C@H](C)CO)C(=O)c2cc(C#Cc3ccccc3F)cnc2O[C@@H]1CN(C)C(=O)C1CCC1,7.0,nt,nt,0.7,nt,nt,nt,nt,nt
COc1ccccc1N1CCN(C(=O)c2ccc(Br)o2)CC1,0.1,nt,9.4,-1.6,-15.6,nt,nt,nt,nt
CC(OC(=O)c1c2c(nc3ccccc13)/C(=C\c1ccc3c(c1)OCO3)CCC2)C(=O)Nc1ccc(S(N)(=O)=O)cc1 (stereo unspecified),nt,17.6*,-9.0,7.6,-1.0,13.5*,14.8*,28.6*,10.4*
Cc1ccc2[nH]cc(/C=C/c3cc[n+](C)cc3)c2c1,-0.2,15.0*,8.4,-4.1,-1.3,5.7*,14.7*,5.1*,5.9*
C[C@@H]1CN([C@@H](C)CO)C(=O)c2cc(NC(=O)C3CCCCC3)ccc2O[C@H]1CN(C)S(=O)(=O)c1ccc(F)cc1,-0.7,nt,nt,-2.5,nt,nt,nt,nt,nt
C[C@@H]1CN([C@H](C)CO)S(=O)(=O)c2ccc(Br)cc2O[C@H]1CN(C)C(=O)c1cnccn1,-0.8,nt,nt,3.7,nt,nt,nt,nt,nt
c1nc(NCCN2CCOCC2)c2sc3nc(N4CCOCC4)c4c(c3c2n1)CCC4,-72.9,9.5*,-10.7,3.5,-1.3,7.6*,15.9*,-4.2,-1.2
CCCC(=O)N1CC2(C1)CN(C(=O)Cc1ccccn1)[C@@H](CO)c1[nH]c3cc(OC)ccc3c12,-1.2,nt,nt,nt,nt,nt,nt,nt,nt
CC[n+]1ccc(/C=C/c2c[nH]c3ccccc23)cc1,3.0,8.2*,1.7,-6.7,-2.4,5.6*,8.1*,2.7*,3.8
COc1ccc(/C(C)=N/NC(=O)c2nnn(-c3nonc3N)c2-c2ccccc2)cc1,0.5,11.6*,-8.7,-7.4,-8.7,18.6*,14.9*,-1.8,17.8*
N#CC1(NC(=O)CSc2nnc(COc3ccccc3F)n2N)CCCCC1,-7.6,nt,3.2,nt,3.1,nt,nt,nt,nt
CNC(=O)C[C@H]1CC[C@@H]2[C@H](COc3ccc(NC(=O)Nc4ccc(F)cc4)cc3C(=O)N2C)O1,2.8,nt,nt,2.2,nt,nt,nt,nt,nt
SMILES,ERp5 block,VIM-2 inh,PvdQ acylase,PglD DTNB,PDI inh,IMP-1 inh,VIM-2 confirm,TEM-1 counter,IMP-1 inh conf
C=CC#CC[N+]1(CC#Cc2ccccc2)CCOCC1,12.1,20.2*,8.3,nt,7.3,19.7*,33.8*,-5.5,-2.9
Cc1ccc(C)c(/C=C/C(=O)c2ccccc(=O)c2O)c1,nt,-4.2,8.8,8.2,13.1,2.7,nt,nt,nt
O=C(CSc1nnc(-c2ccc(O)cc2)n1-c1ccccc1)CC(=O)Nc1ccccc1,nt,15.9*,-3.3,6.1,18.7,7.9*,0.0,-4.7,-3.0
C[C@@H]1CN([C@H](C)CO)C(=O)Cc2cc(NC(=O)Cn3cnnn3)ccc2O[C@H]1CN(C)C(=O)Nc1ccc(C(F)(F)F)cc1,-1.6,nt,nt,7.8,nt,nt,nt,nt,nt
C[C@@H]1CN([C@H](C)CO)C(=O)c2cc(NC(=O)CCC(F)(F)F)ccc2O[C@@H]1CN(C)Cc1ccc(Oc2ccccc2)cc1,6.2,nt,nt,-2.1,nt,nt,nt,nt,nt
O=C(CCN1CCCCC1)N[C@H]1CC[C@@H](CCn2cc(-c3ccc(F)cc3)nn2)O[C@@H]1CO,4.3,nt,nt,1.1,nt,nt,nt,nt,nt
CCN(CC)c1ccc(/C=C(\C#N)C(=O)NCc2ccco2)cc1,-1.7,18.0*,nt,nt,nt,5.3*,-3.0,-5.6,-3.7
C[C@@H]1CN([C@H](C)CO)S(=O)(=O)c2ccc(/C=C/c3ccccc3)cc2O[C@H]1CN(C)C(=O)NC1CCCCC1,-5.3,nt,nt,-0.3,nt,nt,nt,nt,nt
COc1ccc(NC(=O)NS(=O)(=O)c2ccc(C)cc2)cn1,-18.8,16.1*,13.4,nt,-4.4,11.9*,-0.2,-2.0,-2.6
C[C@@H]1CN([C@@H](C)CO)S(=O)(=O)c2ccc(C3=CCCC3)cc2O[C@H]1CN(C)Cc1ccccn1,-2.8,nt,nt,0.5,nt,nt,nt,nt,nt
CC(NC(=O)c1cccs1)C(S)c1ccccc1 (stereo unspecified),1.8,41.1*,-1.7,-4.9,4.8,21.5*,46.6*,-5.8,48.5*

# Screening data (PubChem BioAssay)
